OX1R antag-1: antagonists of human orexin 1 receptor (OX1R). 330,000 tested, 1.8% active. AID 485270. O43613. OX1R-expressing cells, FRET antagonist read-out. inhibition, % at 6.6 µM; in the data active = inhibition mostly above about 38%, no sharp cut-off; inactive = mostly below about 40%;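 also: 0% = agonist challenge alone and 100% = reference antagonist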
Target sequence (O43613 whole entry, looked up): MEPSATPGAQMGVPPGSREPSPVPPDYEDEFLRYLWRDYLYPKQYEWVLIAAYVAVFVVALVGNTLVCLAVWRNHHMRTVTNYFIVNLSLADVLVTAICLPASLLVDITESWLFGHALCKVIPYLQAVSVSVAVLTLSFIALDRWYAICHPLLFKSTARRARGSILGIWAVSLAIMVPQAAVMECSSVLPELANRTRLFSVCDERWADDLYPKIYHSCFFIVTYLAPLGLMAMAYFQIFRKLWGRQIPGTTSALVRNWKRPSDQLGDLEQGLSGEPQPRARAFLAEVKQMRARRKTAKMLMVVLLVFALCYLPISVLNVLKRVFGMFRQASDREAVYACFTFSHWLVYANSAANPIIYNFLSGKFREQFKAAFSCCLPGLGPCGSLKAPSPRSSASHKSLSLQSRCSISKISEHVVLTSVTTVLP
OX1R antag-2: human HCRTR1 antagonism; CHO/OX1R cells, Fluo-8 calcium fluorescence, orexin A; inhibition, % at 5 µM; 330,000 tested, 0.43% active; AID 434989;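 active = inhibition above its plate's threshold, mean inhibition of all tested compounds on the plate plus 3 SD, cut at about 37% in these data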;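 also: 0% = orexin A challenge wells and 100% = SB-334867-A antagonist wells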
CHO parental Ca: counter-screen for OX1R antagonists: effect in parental CHO cells; parental CHO-K1, ATP-induced calcium, Fluo-8 fluorescence; inhibition, % at 5.6 µM; 330,000 tested, 0.63% active;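 active = inhibition above that plate's mean sample inhibition plus 3 SD, cut at about 26% in these data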;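 also: 0% = ATP-challenged DMSO wells and 100% = DMSO wells without ATP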
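material = parental CHO cells | also added = ATP as calcium-mobilizing challenge | dosing = single point at 5.6 µM | detection = intracellular calcium via Fluo-8 no-wash fluorescent dye | read-out = % inhibition | benchmarks = low control ATP plus DMSO, high control DMSO only | repeats = one well per compound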
GPR7 antag: human neuropeptides B/W receptor 1 antagonism; GPR7-expressing cells, fluorescence antagonist assay; inhibition, % at 4.4 µM; 290,000 tested, 1.1% active; AID 1861; in the data active = inhibition above about 16%, passing the limit was not always enough;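 also: cells stimulated with the agonist NPW; 0% = agonist with vehicle and 100% = vehicle without agonist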
GalR3 antagonist: human GalR3 antagonism | O60755 | HEK293 GalR3-CNG cAMP membrane potential fluorescence; galR3 body fused to GalR1 C-terminus | inhibition, % at 3 µM | 360,000 tested, 0.44% active | AID 651719;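 active = inhibition above the screen-wide average plus 3 SD, cut at about 13% in these data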;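 also: forskolin and galanin both at EC90 stimulate the cells; cAMP rise reported by CNG channel membrane potential dye signal; 0% = forskolin plus galanin with DMSO and 100% = forskolin alone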
OX1R Ca confirm: OX1R (human) antagonism, confirmed. shares compounds with OX1R antag-2. CHO/OX1R cells, orexin A calcium Fluo-8 fluorescence. inhibition, % at 5 µM. 1,100 tested, 38% active; in the data active = inhibition above about 29%;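 also: 0% = agonist challenge alone and 100% = reference antagonist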
CHO Ca counter: counter-screen for OX1R antagonists: effect in parental CHO cells. shares compounds with OX1R antag-2. parental CHO-K1, ATP-induced calcium, Fluo-8 fluorescence. inhibition, % at 5.6 µM. 1,100 tested, 9.3% active. AID 492965;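 active = inhibition above a per-plate limit, the mean inhibition of that plate's test compounds plus 3 SD, cut at about 25% in these data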;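 also: 0% = ATP challenge with DMSO and 100% = DMSO without ATP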
* = called active by the depositor. Most compounds without a hit are left out; they make up all but 3.1% or so of the library.

What do the screens show for `CN(C)c1ccc(/C=C/C=C2/SC(=S)N(c3ccccc3)C2=O)cc1`?
OX1R antag-1: 9; OX1R antag-2: 36; CHO parental Ca: 27; GPR7 antag: -7; GalR3 antagonist: -4; OX1R Ca confirm: 57*; CHO Ca counter: 60*

What do the screens show for `CCOc1ccc(CN(C)C(=O)CNC(=O)c2ccc3ccccc3c2)cc1OC`?
OX1R antag-1: 69; OX1R antag-2: 3; CHO parental Ca: -10; GPR7 antag: -7; GalR3 antagonist: -5

Results for COc1cc(S(=O)(=O)N(CCc2ccccc2)Cc2cccs2)ccc1-n1cnnn1 ?
OX1R antag-1: 12; OX1R antag-2: 52*; CHO parental Ca: 14; GPR7 antag: -1; GalR3 antagonist: -4; OX1R Ca confirm: 3; CHO Ca counter: 10

What do the screens show for `O=C(NCCc1ccccc1)c1ccc(CS(=O)Cc2ccc(Cl)cc2)o1` (stereo unspecified)?
OX1R antag-1: 7; OX1R antag-2: -13; CHO parental Ca: -24; GPR7 antag: -6; GalR3 antagonist: -3

How did O=C(CCNS(=O)(=O)c1ccccc1)Nc1ccccc1 do in these assays?
OX1R antag-1: -1; OX1R antag-2: -12; CHO parental Ca: 16; GPR7 antag: -6; GalR3 antagonist: 0

How did Nc1nc2ncccc2cc1C(=O)NC1CC1 do in these assays?
GalR3 antagonist: -6

How did Cc1cc(C)n(-c2nc(-c3cccc(Cl)c3)cs2)n1 do in these assays?
OX1R antag-1: 47; OX1R antag-2: 41*; CHO parental Ca: -26; GPR7 antag: 7; GalR3 antagonist: -1; OX1R Ca confirm: 6; CHO Ca counter: -17

What do the screens show for `COc1ccc(C2CC(=O)C(c3ccc(C#N)cc3)=CN2Cc2ccccc2)cc1` (stereo unspecified)?
GalR3 antagonist: -10

What do the screens show for `O=C(NC1CCCCC1)c1ccc(S(=O)(=O)NCc2cccnc2)cc1`?
OX1R antag-1: 6; OX1R antag-2: -12; CHO parental Ca: -11; GPR7 antag: -10; GalR3 antagonist: -5

How did O=C(CCCOc1ccccc1)Nc1cccc([N+](=O)[O-])c1 do in these assays?
OX1R antag-1: 31; OX1R antag-2: 40; CHO parental Ca: 12; GPR7 antag: 7; GalR3 antagonist: -4; OX1R Ca confirm: 7; CHO Ca counter: 0

What do the screens show for `CCCn1c(N)c(C(=O)CSc2nc3ccccc3s2)c(=O)[nH]c1=O`?
OX1R antag-1: 27; OX1R antag-2: 45*; CHO parental Ca: 3; GPR7 antag: 1; GalR3 antagonist: -7; OX1R Ca confirm: 22; CHO Ca counter: 3

Results for CCN(Cc1cnn(C)c1)C(=O)c1ccc2nc(Cc3cccc(Cl)c3)oc2c1 ?
OX1R antag-1: 13; OX1R antag-2: -20; CHO parental Ca: -15; GPR7 antag: -14; GalR3 antagonist: -6

What do the screens show for `O=C(N/C(=C/c1cccc(Br)c1)c1nc(=S)[nH][nH]1)c1ccccc1`?
OX1R antag-1: 32; OX1R antag-2: 33; CHO parental Ca: 9; GPR7 antag: 18; GalR3 antagonist: -4; OX1R Ca confirm: 49*; CHO Ca counter: 12

Results for Cc1ccc(S(=O)(=O)/C(C#N)=C/c2c(Oc3ccc(Cl)cc3)nc3c(C)cccn3c2=O)cc1 ?
OX1R antag-1: 12; OX1R antag-2: -10; CHO parental Ca: -10; GPR7 antag: -8

How did CCc1cc2c(nc1CC)CCCN2Cc1ccc(Br)cc1 do in these assays?
GalR3 antagonist: -6

What do the screens show for `CCCCNc1nc(N(C)c2ccccc2)nc(-n2ccnc2)n1`?
OX1R antag-1: 26; OX1R antag-2: -32; CHO parental Ca: -23; GPR7 antag: -22; GalR3 antagonist: -4

Results for CCc1cc2c(COC(=O)c3cc(S(=O)(=O)N4CCOCC4)ccc3F)cc(=O)oc2cc1O ?
OX1R antag-1: 23; OX1R antag-2: 33; CHO parental Ca: -8; GalR3 antagonist: 19*; OX1R Ca confirm: 8; CHO Ca counter: -10

What do the screens show for `O=C(CCc1ccncc1)NC1CCCc2c1cnn2-c1cc(F)cc(F)c1` (stereo unspecified)?
OX1R antag-1: 16; OX1R antag-2: 46*; CHO parental Ca: -14; GPR7 antag: -1; OX1R Ca confirm: 1; CHO Ca counter: -12

Results for COc1ccc(S(=O)(=O)N2CCN(c3ncccn3)CC2)cc1OC ?
OX1R antag-1: 4; OX1R antag-2: -12; CHO parental Ca: -7; GPR7 antag: 21; GalR3 antagonist: -5

How did COc1cc(NC(=S)NCc2ccco2)cc(OC)c1OC do in these assays?
OX1R antag-1: 13; OX1R antag-2: 77*; CHO parental Ca: -9; GPR7 antag: -7; GalR3 antagonist: 0; OX1R Ca confirm: -5; CHO Ca counter: -8

What do the screens show for `O=C(CSCc1ccc(Cl)cc1)N/N=C/c1ccc(OCC(=O)Nc2ccccc2)cc1`?
OX1R antag-1: 68; OX1R antag-2: 36; CHO parental Ca: 14; GPR7 antag: 2; GalR3 antagonist: -3; OX1R Ca confirm: 6; CHO Ca counter: 4

How did Cc1ccc(NC(=O)CSc2nnnn2-c2ccc3c(c2)OCO3)cc1C do in these assays?
OX1R antag-1: 25; OX1R antag-2: -18; CHO parental Ca: 2; GPR7 antag: -8; GalR3 antagonist: 6

Results for COc1ccc(-n2c(-c3ccc(Br)cc3)c[n+]3c2CCc2ccccc2-3)cc1 ?
OX1R antag-1: 4; OX1R antag-2: -23; CHO parental Ca: 10; GPR7 antag: 19; GalR3 antagonist: -6

What do the screens show for `COc1cccc(S(=O)(=O)NCc2ccc(C(=O)Nc3cccc(Cl)c3)cc2)c1`?
OX1R antag-1: 52; OX1R antag-2: 45*; CHO parental Ca: 16; GPR7 antag: -9; GalR3 antagonist: -5; OX1R Ca confirm: -1; CHO Ca counter: -1

What do the screens show for `C=CCN=C1NC(c2cccc(F)c2)C(C(=O)OC)=C(C)N1Cc1ccccc1C(F)(F)F` (stereo unspecified)?
GalR3 antagonist: -9

How did O=C(OCCc1cc2ccccc2c(=O)o1)c1ccccc1C(F)(F)F do in these assays?
OX1R antag-1: 18; OX1R antag-2: 37; CHO parental Ca: -4; GalR3 antagonist: -5; OX1R Ca confirm: 4; CHO Ca counter: 3

What do the screens show for `COC(=O)Nc1ccc(S(=O)(=O)N2CCC(C)CC2)cc1`?
OX1R antag-1: 12; OX1R antag-2: 1; CHO parental Ca: -8; GPR7 antag: 11; GalR3 antagonist: -5
